Results reported in ChEMBL document CHEMBL4513216, “Probing the Open Global Health Chemical Diversity Library for Multistage-Active Starting Points for Next-Generation Antimalarials” (ACS Infect Dis, 2020).

Assay: Toxicity liver stage against HepG2, at 10uM
Type: cell-based
Design: test concentration 10 uM, cell line HepG2-A16-CD81EGFP
Settings: human, HepG2-A16-CD81EGFP cells; read-out: INHIBITION
Outline: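 Uninfected HepG2-A16-CD81EGFP cells, 3 × 10^3 per well, 1536-well, plated on prespotted compound at 10 μM final, parasite-free screening media added to match infected plates; puromycin 10 μM positive, DMSO 0.5% negative; run in parallel with 48 h PbLuc assay at 37 °C, 5% CO2; viability by CellTiter-Glo luminescence, normalized to controls.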

Row | Structure (SMILES) | cytotoxicity at 10 µM [%]
1 | Cc1ccc(S(=O)(=O)Nc2c(C)nn(C)c2C)cc1C | 12.9
2 | CN1CCC(NC(=O)NCc2csc(Br)c2)CC1 | -8.92
3 | CC(C)(C)c1cc(C[C@H]2CNCC[C@H]2CC(=O)NCc2cccs2)no1 | -2.28
4 | CCOC(=O)CNC(=O)NCc1cccn1Cc1cccc(C)c1 | 9.24
5 | CCC(C)[C@H](NC(=O)c1cc(F)ccc1-n1cnnn1)C(=O)OC (stereo partly drawn) | 2.53
6 | COC(=O)c1cc2c(=O)n(C3CCCC3)ccc2nc1C | -43.9
7 | O=c1c(NCCc2ccc(O)cc2)c(NCc2ccco2)c1=O | -10.7
8 | O=C(CCCNc1ncccn1)Nc1ccc(Cn2cncn2)cc1 | 0.55
9 | COc1ccc2cc(NC(=O)CCCNc3ncccn3)cnc2c1 | -50.5
10 | CCOc1cc(NC(=O)C2CC(=O)N(c3cccc(OC)c3)C2)ncn1 (stereo not drawn) | -4.31
11 | O=S(=O)(NCC(O)c1ccoc1)c1ccc(Cl)s1 (stereo not drawn) | -9.34
12 | CC(C)c1nc(-c2cc(C(=O)O)c3ccccn23)cs1 | 7.43
13 | Cc1ccc(CN2CC[C@@H]3CN(S(C)(=O)=O)CCO[C@@H]3C2)o1 | 8.76
14 | CC(C)N1CCCc2sc(C(=O)NC3CC3)nc21 | -143
15 | O=c1cc(Cn2cncn2)nc2n1CCCN(Cc1ccco1)C2 | 7.61
16 | CNC(=O)CSc1cnn(CC(=O)Nc2cccc(Cl)c2C)c(=O)c1Cl | -17.6
17 | CC(C)(C)NCc1nn(Cc2ccccc2)nc1-c1ccccc1 | 11.9
18 | COc1cccc(C(C)Nc2ncnc3c2NC(=O)CN3)c1 (stereo not drawn) | 9.76
19 | COc1ccc(CNc2ncnc3c2NC(=O)CN3)cc1 | 11.8
20 | CCN(CC)C(=O)c1ccn(COc2cc(C)cc(C)c2)n1 | 13.9
21 | Cc1cc(N(C)C)nc(C2COCCN2Cc2cscn2)n1 (stereo not drawn) | -6.94

Row | Structure (SMILES) | cytotoxicity at 10 µM [%]
22 | O=C(CCc1ccc(Cl)cc1)N[C@@H]1CC[C@@H](O)[C@@H]1O | 3.85
23 | COCCN1CCC(c2cncc(-c3ccccc3C)n2)CC1 | -15.1
24 | O=C1NCC2(CCCN(Cc3ccc(F)cc3)C2)Oc2ccccc21 (stereo not drawn) | -12.8
25 | Cc1noc(C)c1-c1cccc(CC2CCN(C(=O)c3cc[nH]n3)C2)n1 (stereo not drawn) | 2.31
26 | CCn1cc(CN2C[C@@H]3CCCN3C[C@@H]2CCSC)c(C)n1 | 3.29
27 | O=C(c1cn(-c2ccc(C(F)(F)F)cn2)nn1)N1CCCCCC1 | -57.4
28 | N#Cc1ccc(CN2CCCC(Cn3cncn3)C2)c(F)c1 (stereo not drawn) | 0.762
29 | O=C(CCc1ccccc1)NCC(O)c1c(F)cccc1F (stereo not drawn) | -0.558
30 | Cc1cccc(S(=O)(=O)NCc2cccc(CS(C)(=O)=O)c2)c1 | -18.4
31 | CC(NCc1nnc2n1CCCC2)c1nc(Cc2ccccc2)no1 (stereo not drawn) | -45.1
32 | N#CCCN(CCC#N)C(=O)c1cccc(N2CCNC2=O)c1 | -18.7
33 | Cc1csc(N2CCN(Cc3cscn3)CC2C)n1 (stereo not drawn) | 16
34 | Cc1noc(C2CCN(CC(=O)N3CCNC(=O)C3)CC2)n1 | 2.41
35 | CC(=O)N(CCc1ccccc1)CC(=O)Nc1ccccc1C#N | 6.59
36 | COCCOC1CCN(C(=O)NCc2coc3ccccc23)CC1 | -8.93
37 | NCc1ccc(N2CCN(c3ncccn3)CC2)c(F)c1 | -50.8
38 | Cn1cc(CCCN2CCN(Cc3cccc(O)c3)CC2)cn1 | -52.5
39 | CCN(Cc1csc(C)n1)c1cccc(CO)c1 | -6.55
40 | CC/C=C(/C)C(=O)NS(=O)(=O)c1ccc(C#N)c(C(F)(F)F)c1 | 2.99
41 | CC(C)c1ccc(S(=O)(=O)Cc2nc(N)nc(N(C)C)n2)cc1 | -11.1
42 | COC(=O)c1ccc(C(=O)NCc2ccc(Br)cc2)cn1 | -23.2

Row | Structure (SMILES) | cytotoxicity at 10 µM [%]
43 | CCOCc1ccccc1NC(=O)NC1CCN(C(=O)OCC)CC1 | -14.5
44 | Cc1cc(Cl)c2c(c1)C1(NC(=O)c3cccnc3N1)C(=O)N2 (stereo not drawn) | 4.97
45 | O=c1ccc(-c2ccccc2F)nn1CCN1CCCS1(=O)=O | -10
46 | COCC1CN(C(=O)Cc2ccsc2)Cc2c1cnn2C (stereo not drawn) | -67
47 | CN1CCN(Cc2ccc(F)cc2)Cc2cccnc21 | -80.2
48 | CN(C)C(=O)COCC1CN(Cc2ccsc2)Cc2nccn2C1 (stereo not drawn) | -72.3
49 | O=C(NC1CCC1)c1c2c(N3CCCC3)ncnc2n2ccccc12 | -82.4
50 | CC(=O)NCC(=O)N1Cc2nccn2CC(Cn2cccn2)C1 (stereo not drawn) | 2.44
51 | Cn1cccc1-c1cc(C(=O)N2CCCC2c2nccs2)[nH]n1 (stereo not drawn) | 3.78
52 | Cc1ncc(CC(=O)N2CCC3(CCC(=O)N(CCO)C3)CC2)c(=O)[nH]1 | -44.7
53 | Cc1cc(C(=O)NCCC2CN(C)CCO2)c2cccc(C)c2n1 (stereo not drawn) | -2.94
54 | COc1ccc(-c2nc(CN3CCCC(OC)C3)c(C)o2)c(F)c1 (stereo not drawn) | -37.8
55 | CNC(=O)C(C)NC(=O)c1cc(COc2ccc(OC)cc2Cl)[nH]n1 (stereo not drawn) | 5.27
56 | Cc1nc2c(c(NCc3cc4ccccc4s3)n1)CCNCC2 | -48.3
57 | Cc1cc(C(=O)N2C[C@@H](C(=O)O)[C@H](C(C)C)C2)cs1 | -10.4
58 | O=C(CC1CCc2ccccc21)NC1(C(=O)O)CCOCC1 (stereo not drawn) | -2.13
59 | O=C(c1cccc(OCc2cscn2)c1)N1CCOCC1 | -6.13
60 | CNc1cc(N2CCCC2CNCc2csc(C(C)C)n2)ncn1 (stereo not drawn) | -14.9
61 | CC(Cn1cccn1)NC(=O)NCCc1cccnc1 (stereo not drawn) | -5.25
62 | CCn1cnnc1C1CCN(C(=O)c2cc(C)c(C)s2)CC1 | -26.9
63 | COc1ccccc1COCC(O)CN1CCC(c2ccn[nH]2)CC1 (stereo not drawn) | -2.54

Row | Structure (SMILES) | cytotoxicity at 10 µM [%]
64 | COc1ccccc1C(O)CNc1c(C#N)c(=O)n(C)c(=O)n1C (stereo not drawn) | -2.9
65 | CCC1CN(C(=O)NCc2cccnc2-n2cccn2)CCO1 (stereo not drawn) | -12.5
66 | Cc1nc(C)n(CC2CCCN2Cc2nc3ccccc3c(=O)[nH]2)n1 (stereo not drawn) | -4.35
67 | CCN(Cc1nc2c(cnn2C)c(=O)[nH]1)c1ccccc1 | -7.36
68 | Cc1cnc(CNC(=O)NCc2cccnc2N(C)C)s1 | -12.4
69 | N#Cc1cccc(S(=O)(=O)NC(=O)COc2ccc3c(c2)CCC3)c1 | 1.33
70 | CN(Cc1noc(C2CC2)n1)C1CCN(Cc2ccncc2)C1 (stereo not drawn) | -10.6
71 | CCN(Cc1ccc2c(c1)OCO2)C(=O)c1ccc(C)[nH]c1=O | -7.21
72 | CCc1n[nH]c(C2CN(C(=O)c3cnc(C)s3)CCO2)n1 (stereo not drawn) | -6.64
73 | Cc1ccc(N2CCCC(NCc3nc(C)c(C)o3)C2)nn1 (stereo not drawn) | -3.18
74 | Cn1nc2c(cc1=O)CN(Cc1nnc(-c3ccco3)o1)CC2 | -4.64
75 | Cc1cnnn1Cc1nnn2c1CN(Cc1cccs1)CCC2 | 8.28
76 | Cc1nc(CN2CCC3(CC2)NC(=O)CC3c2ccncc2)cs1 (stereo not drawn) | 5.79
77 | Cc1ccc(CN2CC(C(=O)Nc3ccccc3)C3(CCOCC3)C2)s1 (stereo not drawn) | -17.5
78 | c1ccc(CN2CCc3ncnc(-c4ccncc4)c3CC2)nc1 | -73.1
79 | CN(C)C(=O)COCc1nnc2n1CCN(Cc1ccoc1)C2 | 8.49
80 | c1cc(CN2C[C@@H]3OCCN(CC4CCCO4)[C@@H]3C2)cs1 (stereo partly drawn) | -76.9
81 | Cc1nc(C2(O)CCCNCC2)sc1CCOc1ccc(F)c(F)c1 (stereo not drawn) | -21.4
82 | c1cncc(OC[C@@H]2CC[C@H]3[C@H](CCN3Cc3cccs3)O2)c1 | 6.23
83 | CNc1nc2cn(CCc3ccc(F)cc3)c(=O)c-2c[nH]1 | 7.55
